Experimental data published in ChEMBL document CHEMBL3632537, “Chalcones from Angelica keiskei: Evaluation of Their Heat Shock Protein Inducing Activities” (J Nat Prod, 2015).
Activity calls are given as the source filed them. The calls are words filed in the database; no cut-off is given here.

How the values were obtained:
L132 (Homo sapiens) [1] = test: Upregulation of HSP70 mRNA expression in human L132 cells by RT-PCR analysis
L132 (Homo sapiens) [2] = test: Upregulation of HSF1 mRNA expression in human L132 cells by RT-PCR analysis
L132 (Homo sapiens) [3] = test: Upregulation of HSP27 mRNA expression in human L132 cells by RT-PCR analysis
L132 (Homo sapiens) [4] = test: Upregulation of HSP27 protein expression in human L132 cells by Western blot analysis
L132 (Homo sapiens) [5] = test: Upregulation of HSF1 protein expression in human L132 cells by Western blot analysis
L132 (Homo sapiens) [6] = test: Upregulation of HSP70 protein expression in human L132 cells by Western blot analysis
NCI-H460 = test: Induction of hsp25 promoter activity in human NCI-H460 cells at 10 uM measured at 5 hrs by luciferase reporter gene assay relative to control; type: functional
Procedure, shortened: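 NCI-H460 human lung cancer cells carrying a luciferase reporter driven by the murine hsp25 promoter. Cells were plated at 1 × 10⁵ per well, grown 24 h, then exposed to 10 μM compound and harvested 5 h later. Lysate luciferase was normalized to β-galactosidase and expressed as fold induction over untreated control. Values are mean ± SD of three independent experiments.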

[7] = Cytotoxicity against human L-132 cells assessed as cell viability at 1 to 8 uM after 12 hrs by MTT assay; type: cell-based; details: l132, 12 h
Procedure, shortened: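 L132 human lung fibroblasts exposed 12 h to 1, 2, 4 or 8 μM; medium swapped for MTT 0.5 mg/mL in PBS, 3 h at 37 °C, formazan dissolved in DMSO, absorbance at 540 nm converted to cell number via calibration curve; viability as ratio to DMSO no-treatment control; mean ± SD of three independent experiments, Student's t test vs untreated.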

L132 (Homo sapiens) [8] = test: Upregulation of HSP70 protein expression in human L132 cells at 2 uM measured at 6 hrs by Western blot analysis relative to control
L132 (Homo sapiens) [9] = test: Upregulation of HSF1 protein expression in human L132 cells at 2 uM measured at 6 hrs by Western blot analysis relative to control
L132 (Homo sapiens) [10] = test: Upregulation of HSP27 mRNA expression in human L132 cells at 2 uM measured at 3 hrs by RT-PCR analysis relative to control
L132 (Homo sapiens) [11] = test: Upregulation of HSP70 mRNA expression in human L132 cells at 2 uM measured at 3 hrs by RT-PCR analysis relative to control
L132 (Homo sapiens) [12] = test: Upregulation of HSP27 protein expression in human L132 cells at 2 uM measured at 6 hrs by Western blot analysis relative to control

Compound | Activity (L132 (Homo sapiens) [1]) | Activity (L132 (Homo sapiens) [2]) | Activity (L132 (Homo sapiens) [3]) | Activity (L132 (Homo sapiens) [4]) | Activity (L132 (Homo sapiens) [5]) | Activity (L132 (Homo sapiens) [6]) | fold change (FC) (NCI-H460) | Activity [7] | fold change (FC) (L132 (Homo sapiens) [8]) | fold change (FC) (L132 (Homo sapiens) [9]) | fold change (FC) (L132 (Homo sapiens) [10]) | fold change (FC) (L132 (Homo sapiens) [11]) | fold change (FC) (L132 (Homo sapiens) [12])
COC(C)(C)/C=C/C/C(C)=C/Cc1c(O)ccc(C(=O)/C=C/c2ccc(O)cc2)c1O | inactive | inactive | inactive | inactive | inactive | inactive | 21.9 | – | – | – | – | – | –
C=C(CCC=C(C)C)C(O)Cc1c(O)ccc(C(=O)/C=C/c2ccc(O)cc2)c1O (racemic) | – | – | – | – | – | – | 29.2 | Non-toxic | 1.5 | 4.3 | 1.5 | 5 | 4.6
CC1=C(O)C(=O)C=C2C1=CC=C1[C@@]2(C)CC[C@@]2(C)[C@@H]3C[C@](C)(C(=O)O)CC[C@]3(C)CC[C@]12C [CELASTROL] | – | – | – | – | – | – | – | Toxic | – | – | – | – | –
